# APP 5'UTR act: activates APP 5'UTR luciferase reporter. activation, % at 2 µM. AID 1276. 190,000 compounds, 1% hits. SH-SY5Y APP 5'UTR luciferase reporter, luminescence; zero percent = DMSO vehicle wells;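 active means activation above a set limit, based on mean plus 3 SD of controls, cut at about 140% in these data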
# Pf gametocyte: inhibitors of late stage P. falciparum gametocyte viability; AID 743093; 150,000 compounds, 0.065% hits; P. falciparum stage V gametocytes, ATP luminescence, 24 h; inhibition, % at 10.9 µM;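 active means inhibition above the mean plus 3 SD of compounds within the control limits, set per campaign, cut at about 38% in these data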;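 further: 0% = DMSO wells and 100% = medium only without gametocytes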
# STAT1 act: activators of IFN-gamma induced STAT1 signaling; NIH 3T3 STAT1-luciferase reporter, luminescence; 100% = IFN-gamma alone, no compound; activation (% of control), % at 5.5 µM; 200,000 compounds, 2.6% hits; AID 932;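 active means activation above the screen-wide mean activation plus 3 SD, cut at about 130% in these data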;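 further: raw ratio to IFN-gamma control signal so 100% means no change and 0% no light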
# NF-kB expr up: compounds increasing NF-kB expression in human neuronal cells; NF-kB reporter expression; hits give high values; fold change at 12.5 µM; 190,000 compounds, 1.6% hits; in the data active means fold change above about 3.3
# FLuc act counter: affects firefly luciferase, flagging false hits in luciferase stimulation screens. P08659. ATPlite luciferase biochemical, luminescence, 10 min; 0 = ATP-free wells, 1 = DMSO control. activation factor at 10 µM. 200,000 tested, under 10 active;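 active means luciferase activation factor, scaled between plate controls, of at least 2 with compound at 10 µM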
# Target sequence (P08659 whole entry, looked up): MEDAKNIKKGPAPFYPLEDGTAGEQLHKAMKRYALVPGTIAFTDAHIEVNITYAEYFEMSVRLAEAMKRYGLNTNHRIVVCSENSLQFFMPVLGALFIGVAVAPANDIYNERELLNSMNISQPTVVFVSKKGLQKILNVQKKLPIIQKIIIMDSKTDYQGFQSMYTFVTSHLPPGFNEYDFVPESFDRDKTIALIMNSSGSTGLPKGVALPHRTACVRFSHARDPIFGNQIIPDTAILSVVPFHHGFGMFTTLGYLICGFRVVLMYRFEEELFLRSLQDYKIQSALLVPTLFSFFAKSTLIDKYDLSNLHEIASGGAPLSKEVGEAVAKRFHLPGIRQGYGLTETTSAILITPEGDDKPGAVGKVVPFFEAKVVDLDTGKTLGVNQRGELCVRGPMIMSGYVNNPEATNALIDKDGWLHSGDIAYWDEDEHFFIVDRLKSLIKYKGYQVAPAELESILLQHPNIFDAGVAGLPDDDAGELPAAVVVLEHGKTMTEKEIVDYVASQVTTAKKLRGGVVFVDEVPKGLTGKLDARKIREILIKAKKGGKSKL
#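 Assay system: Luciferase/luciferin detection reagent, cell-free biochemical luciferase assay / Read-out: luciferase activation / Benchmarks: No-ATP low control, compound-free enzyme-plus-ATP high control / Medium: PBS buffer for ATP / Detection: luminescence measurement of luciferase light output / Schedule: 10 min at ambient temperature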
# FLuc inhib CS: counter-screen for luciferase assay inhibitors: firefly luciferase inhibition; P08659; ATPLite firefly luciferase biochemical luminescence, 10 min; inhibition, % at 10 µM; 200,000 compounds, 1.5% hits;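 active means inhibition above about 50% when tested at 10 µM, limit read from the data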
# STAT1 activ conf: STAT1 activation, confirmation assay. shares compounds with STAT1 act. AID 1262. NIH 3T3 STAT1-luciferase reporter, IFN-gamma potentiation, luminescence; 100% = IFN-gamma EC80 alone, no compound. activation (% of control), % at 5.7 µM. 1,200 compounds, 97% hits;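 active means activation above a set limit carried over from the earlier primary STAT1 screen, cut at about 140% in these data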;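 further: simple ratio to median IFN-gamma plus DMSO wells so 0% means no light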
# NFkB act STAT1ct: counter-screen for STAT1 activators: NF-kappaB activation; shares compounds with STAT1 act; HEK293T NF-kB luciferase reporter, TNF-alpha stimulated, luminescence; 100% = TNF-alpha with vehicle only; activation (% of control), % at 5.7 µM; 1,200 compounds, 43% hits;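 active means activation above the mean of solvent-only control wells plus 3 SD, set per campaign, cut at about 130% in these data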;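 further: TNF-alpha given at a submaximal dose yielding about 80% of full reporter signal; values are well signal over median control so 100% means no change and 0% no light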
# STAT3 act 2: counter-screen for STAT1 activators: human STAT3 activation; 1,200 compounds, 46% hits; activation (% of control), % at 5.7 µM; U3A cells STAT3-luciferase reporter, IL-6, luminescence; cells lack STAT1; 100 = IL-6 alone, no compound effect; AID 1316; shares compounds with STAT1 act;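 active means activation above the solvent-only control well mean plus 3 SD, set per plate batch, cut at about 110% in these data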;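 further: 0% = no luminescence and 100% = median IL-6 plus DMSO wells; higher means more STAT3 reporter activation so hits are non-selective activators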
# * marks the source's active call; other numbers are inactive results; . = not tested or not shown. Compounds with a hit are over-represented: about 3.5% of the library has one in this group of screens.
SMILES,APP 5'UTR act,Pf gametocyte,STAT1 act,NF-kB expr up,FLuc act counter,FLuc inhib CS,STAT1 activ conf,NFkB act STAT1ct,STAT3 act 2
CN1CCC(=NNC(=O)C(=O)Nc2ccccc2F)CC1,11.0,4.2,99.7,1.26,1,-1.8,.,.,.
CCc1cccc(OCC2Cn3c(nc4c3c(=O)[nH]c(=O)n4C)O2)c1 (stereo unspecified),.,4.4,.,.,.,.,.,.,.
O=C(OCC(=O)N1CCCC1)c1ccc(S(=O)(=O)Nc2ccccc2)cc1,16.5,-5.5,100.8,1,1,-2.4,.,.,.
CC(=O)OCC1OC(OC(C)=O)C(NC(=O)c2cccnc2)C(OC(C)=O)C1OC(C)=O (stereo unspecified),-6.5,31.2,105.6,1.31,1.1,-5.1,.,.,.
CCOC(=O)/C(C#N)=C\C=C1C=CN(C)C=C1,73.8,6.3,154.2*,3.12,0.6,38.5,162.0*,123.0,115.2*
COc1ccc(C(=O)c2oc3ccc(OC)cc3c2N)cc1,189.7*,.,151.0*,5.88*,1,4.0,138.7*,147.8*,111.0*
COc1ccc(C(=O)N=c2nc3ccccn3s2)cc1,117.2,.,181.9*,1.37,0,96.6*,313.2*,120.2,94.2
COc1cccc(/C=C/c2nc(C#N)c(NCC(C)C)o2)c1,.,4.3,.,.,.,.,.,.,.
O/N=C/c1ccc(OCc2ccccc2F)c(Cl)c1,134.6,-54.9,156.0*,1.19,0.6,44.1,202.2*,130.1,127.3*
C[C@@H]1CN([C@@H](C)CO)C(=O)Cc2cc(NC(=O)C3CCCCC3)ccc2O[C@H]1CN(C)S(=O)(=O)c1ccccc1,.,17.7,.,.,.,.,.,.,.
CC(=O)c1cccc(NC(=O)N2CCCC2C(=O)Nc2cc(C)ccc2C)c1 (stereo unspecified),-5.8,-3.3,99.8,0.95,1,-1.8,.,.,.
O=[N+]([O-])c1ccc2cn(-c3ccccc3)nc2c1,140.9*,5.9,152.3*,1.33,0.9,13.3,195.6*,135.0*,98.6
CCN1C(=S)SC(=O)C1=C1C=C(C)N(CCO)C(C)=C1,120.9,.,158.0*,2.79,1,3.2,190.2*,128.1,123.6*
CC(C)(/C=N/NC(=O)CSCc1ccccc1Cl)CCC#N,-14.6,10.9,107.2,1.15,1.1,-6.0,.,.,.
COc1ccc(N/C=C\C(=O)c2ccc3c(c2)OCO3)cc1OC,6.1,17.6,156.1*,3.08,0.4,59.7*,171.2*,132.0,104.1
COc1ccc(/C=N/Nc2cc(OC)ncn2)cc1,202.7*,-9.5,152.4*,6.78*,0.2,82.7*,227.5*,97.6,84.0
CCC(=O)Nc1ccc2c(c1)ncn2-c1ccc(C)cc1,103.3,3.7,162.4*,2.65,0.5,45.6,183.4*,136.3*,135.4*
COc1ccc(C(=O)/C=C/Nc2cccc(C)n2)cc1OC,36.2,.,171.0*,4.12*,0.6,41.0,209.4*,130.4,107.7
CN1CCN(C(=O)CN(c2cc(C(F)(F)F)ccc2Cl)S(C)(=O)=O)CC1,21.6,.,92.8,0.83,1,-1.4,.,.,.
O=C(O)c1cccc(CN2C(=O)SC(Nc3ccccc3)C2=O)c1 (stereo unspecified),10.7,.,102.3,1.21,1.1,-5.0,.,.,.
O=C(COc1ccccc1C(=O)Nc1ccccc1)c1ccc(Br)cc1,8.9,11.9,105.9,1.23,1.1,-6.6,.,.,.
Cc1c(CN(C)C)c2c(n1Cc1ccccc1)C(=O)c1ccc(Br)cc1-2,4.5,.,99.1,0.96,1,-4.7,.,.,.
CS(=O)(=O)N1CCN(c2ccc(NC(=O)c3cc4ccccc4o3)cc2)CC1,.,8.6,.,.,.,.,.,.,.
O=[N+]([O-])c1ccc(Oc2cccc(C(F)(F)F)c2)nc1,.,9.4,.,.,.,.,.,.,.
COc1ccc(-c2cc(=O)c3cc(OC)ccc3[nH]2)cc1,126.1,.,152.9*,4.72*,0.1,86.8*,165.1*,103.3,100.9
SMILES,APP 5'UTR act,Pf gametocyte,STAT1 act,NF-kB expr up,FLuc act counter,FLuc inhib CS,STAT1 activ conf,NFkB act STAT1ct,STAT3 act 2
C=C(C)Cn1c(CN(C)Cc2ccccc2)nc2c1c(=O)n(C)c(=O)n2C,.,0.3,.,.,.,.,.,.,.
N#Cc1c(N)nc(Sc2ccc(Cl)cc2)c(C#N)c1-c1ccccc1Cl,.,7.0,.,.,.,.,.,.,.
O=C(Nc1cccc(Cl)c1)c1cnn2cccnc12,87.1,.,157.1*,3.69*,0.8,20.7,177.9*,130.3,122.8*
Cc1ccc(N/C=C(/C#N)c2ccsc2)cc1C,104.6,.,193.0*,5.23*,1,4.5,234.7*,156.2*,125.0*
O=C(N/C(=C/c1ccc(Cl)cc1)c1nc2ccccc2[nH]1)c1ccco1,-9.1,.,105.7,1,1.1,-5.3,.,.,.
Cc1occc1C(=O)Nc1nnc(-c2cccs2)s1,113.9,18.4,157.2*,1.51,1,-2.5,194.0*,130.8,112.5*
CCN(CC)c1ccc(NC(=O)c2cccc(C)c2OC)c(C)c1,98.0,-11.4,152.5*,4.15*,0.8,17.9,175.4*,137.0*,105.6
O=C(Nc1ccccn1)c1ccco1,15.2,-5.4,114.5,1.26,1,1.4,.,.,.
Cc1ccc2nc(-c3ccc(NS(=O)(=O)c4ccc(F)c(F)c4)cc3)sc2c1,180.3*,-6.4,172.5*,6.46*,0.5,54.7*,217.0*,137.1*,83.8
Cc1c(-c2nc(N)nc(Nc3ccccc3F)n2)oc2ccccc12,176.2*,12.7,198.0*,5.8*,1,4.6,232.2*,140.9*,113.7*
COc1ccc(OC)c(-c2nnc(-c3ccc(C)o3)o2)c1,1.0,16.9,104.9,1.22,1,-3.9,.,.,.
Cc1ccc(C(=O)Nc2nc(=O)n(C(=O)CC(C)C)s2)cc1,.,-21.3,102.1,1,0.9,5.1,.,.,.
CCOC(=O)/C=C/COc1ccccc1[N+](=O)[O-],40.1,.,153.9*,2.12,0.7,30.2,145.9*,119.5,100.2
CC(=O)c1c(C)n(C)c2ccc(OC(=O)c3ccc([N+](=O)[O-])cc3)cc12,12.3,.,97.7,0.81,1,-0.1,.,.,.
Cc1ccc(-c2cc(C(=O)Nc3cc(C)on3)c3ccccc3n2)cc1,-1.6,19.9,90.6,1.16,0.9,7.5,.,.,.
O=C1c2ccccc2S(=O)(=O)N1CC1CC(c2ccccc2Cl)=NO1 (stereo unspecified),47.0,-0.3,161.2*,4.91*,0.6,44.7,198.0*,128.8,125.6*
O=C(/C=C\Nc1ccc(Br)cc1)c1cccnc1,209.8*,.,161.6*,8.85*,0.2,84.5*,198.0*,117.5,90.0

# Compound activity deposited in PubChem BioAssay by several laboratories.
